Test results: ChEMBL document CHEMBL4350954, “Identification of Thienopyrimidine Scaffold as an Inhibitor of the ABC Transport Protein ABCC1 (MRP1) and Related Transporters Using a Combined Virtual Screening Approach” (J Med Chem, 2019)

What was measured:
ABCB1 (P-gp) = ABCB1 (P-gp) (Homo sapiens, UniProt P08183); assay: Inhibition of ABCB1 in human A2780/ADR cells at 10 uM preincubated for 30 mins followed by calcein AM addition and measured at 60 secs time interval by fluorescence assay relative to cyclosporine A; type: cell-based; conditions: probe calcein AM
Sequence of ABCB1 (P-gp) (P08183 whole entry): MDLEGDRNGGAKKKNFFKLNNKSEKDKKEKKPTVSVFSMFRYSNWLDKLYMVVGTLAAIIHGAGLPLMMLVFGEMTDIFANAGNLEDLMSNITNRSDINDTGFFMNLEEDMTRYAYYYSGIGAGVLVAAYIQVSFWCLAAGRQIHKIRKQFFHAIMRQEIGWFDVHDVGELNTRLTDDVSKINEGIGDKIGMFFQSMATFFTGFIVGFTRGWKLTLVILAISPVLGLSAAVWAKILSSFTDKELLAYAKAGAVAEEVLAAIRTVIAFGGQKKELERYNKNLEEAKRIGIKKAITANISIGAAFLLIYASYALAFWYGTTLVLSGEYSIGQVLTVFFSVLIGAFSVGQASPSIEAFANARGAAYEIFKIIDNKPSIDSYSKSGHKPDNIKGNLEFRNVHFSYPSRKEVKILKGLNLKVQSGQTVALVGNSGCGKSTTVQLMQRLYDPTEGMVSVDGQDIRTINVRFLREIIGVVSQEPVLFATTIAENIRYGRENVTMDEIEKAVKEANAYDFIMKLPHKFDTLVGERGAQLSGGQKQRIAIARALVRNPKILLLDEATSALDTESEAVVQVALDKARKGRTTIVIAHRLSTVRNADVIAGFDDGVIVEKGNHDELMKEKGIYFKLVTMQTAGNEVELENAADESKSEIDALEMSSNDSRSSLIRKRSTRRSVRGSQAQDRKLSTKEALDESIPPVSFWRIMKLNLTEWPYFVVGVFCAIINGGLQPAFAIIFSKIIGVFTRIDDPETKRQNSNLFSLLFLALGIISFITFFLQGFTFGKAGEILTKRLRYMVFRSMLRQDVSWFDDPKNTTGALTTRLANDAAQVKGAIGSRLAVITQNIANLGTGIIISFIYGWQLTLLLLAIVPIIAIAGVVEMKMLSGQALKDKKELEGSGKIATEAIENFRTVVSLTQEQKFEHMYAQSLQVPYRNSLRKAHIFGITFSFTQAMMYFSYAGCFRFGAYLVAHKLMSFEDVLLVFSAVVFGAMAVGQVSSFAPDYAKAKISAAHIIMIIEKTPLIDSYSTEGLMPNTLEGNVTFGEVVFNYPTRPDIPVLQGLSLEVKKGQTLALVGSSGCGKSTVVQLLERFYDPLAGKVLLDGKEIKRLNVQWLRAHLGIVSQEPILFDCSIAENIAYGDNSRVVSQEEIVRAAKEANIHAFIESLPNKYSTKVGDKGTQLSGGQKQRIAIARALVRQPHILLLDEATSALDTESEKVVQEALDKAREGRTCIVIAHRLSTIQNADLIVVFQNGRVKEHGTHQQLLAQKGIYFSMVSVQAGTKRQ

[1] = target: Multidrug resistance-associated protein 1 (Homo sapiens, UniProt P33527); assay: Reversal of ABCC1-mediated multidrug resistance in human H69AR cells assessed as resistance factor by measuring [GI50(resistant cell line without or with compound)/ GI50(sensitive cell line)] at 5 uM incubated for 72 hrs by MTT assay (reference value: 8.2); type: cell-based
Sequence of Multidrug resistance-associated protein 1 (P33527 whole entry): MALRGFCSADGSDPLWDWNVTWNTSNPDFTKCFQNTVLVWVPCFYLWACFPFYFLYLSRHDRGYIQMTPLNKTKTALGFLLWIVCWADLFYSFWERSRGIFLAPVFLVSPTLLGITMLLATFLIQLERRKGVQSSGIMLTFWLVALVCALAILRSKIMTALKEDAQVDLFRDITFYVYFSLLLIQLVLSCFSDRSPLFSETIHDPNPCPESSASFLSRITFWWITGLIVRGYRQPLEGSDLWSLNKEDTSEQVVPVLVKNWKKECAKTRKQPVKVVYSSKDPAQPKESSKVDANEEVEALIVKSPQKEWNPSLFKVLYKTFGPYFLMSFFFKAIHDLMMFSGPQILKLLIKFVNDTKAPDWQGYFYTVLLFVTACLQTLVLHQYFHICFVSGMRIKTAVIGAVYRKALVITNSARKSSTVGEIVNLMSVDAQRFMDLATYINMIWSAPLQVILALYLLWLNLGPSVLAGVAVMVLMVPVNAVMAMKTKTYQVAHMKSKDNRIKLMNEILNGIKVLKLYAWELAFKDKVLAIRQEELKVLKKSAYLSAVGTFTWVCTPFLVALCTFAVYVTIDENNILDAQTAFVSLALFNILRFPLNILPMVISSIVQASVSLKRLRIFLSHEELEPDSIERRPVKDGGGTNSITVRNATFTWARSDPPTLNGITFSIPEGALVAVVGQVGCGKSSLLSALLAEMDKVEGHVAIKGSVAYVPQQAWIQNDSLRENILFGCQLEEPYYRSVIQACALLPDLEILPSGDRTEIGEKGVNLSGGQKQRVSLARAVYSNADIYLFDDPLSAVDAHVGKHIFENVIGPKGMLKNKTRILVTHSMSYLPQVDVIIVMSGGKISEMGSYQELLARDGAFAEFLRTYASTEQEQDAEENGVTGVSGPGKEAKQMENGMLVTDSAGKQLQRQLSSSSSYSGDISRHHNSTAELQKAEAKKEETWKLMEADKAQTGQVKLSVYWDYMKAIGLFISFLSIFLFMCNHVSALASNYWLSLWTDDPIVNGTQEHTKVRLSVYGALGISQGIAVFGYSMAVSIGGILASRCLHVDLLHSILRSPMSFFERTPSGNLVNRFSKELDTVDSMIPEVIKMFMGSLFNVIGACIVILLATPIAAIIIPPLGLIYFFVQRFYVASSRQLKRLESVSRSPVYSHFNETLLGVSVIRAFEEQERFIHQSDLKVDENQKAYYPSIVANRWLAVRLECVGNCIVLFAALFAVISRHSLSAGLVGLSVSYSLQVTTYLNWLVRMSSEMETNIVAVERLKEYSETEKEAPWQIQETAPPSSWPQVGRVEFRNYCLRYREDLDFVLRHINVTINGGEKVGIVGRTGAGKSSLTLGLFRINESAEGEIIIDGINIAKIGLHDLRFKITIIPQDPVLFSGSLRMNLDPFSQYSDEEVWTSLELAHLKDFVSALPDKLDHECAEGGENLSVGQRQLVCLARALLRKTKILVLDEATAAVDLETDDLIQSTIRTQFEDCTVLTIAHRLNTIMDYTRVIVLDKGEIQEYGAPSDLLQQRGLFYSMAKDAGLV

[2] = target: ATP-dependent translocase ABCB1 (Homo sapiens, UniProt P08183); assay: Reversal of ABCB1-mediated multidrug resistance in human A2780/ADR cells assessed as resistance factor by measuring [GI50(resistant cell line without or with compound)/ GI50(sensitive cell line)] at 1 uM incubated for 72 hrs by MTT assay (reference value: 49); type: cell-based
Sequence of ATP-dependent translocase ABCB1 (P08183 whole entry): as the sequence (P08183 whole entry) above
In short: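 MDR reversal assay with daunorubicin at 10 nM–10 µM, alone or with test compound at 0.5, 1, 5 or 10 µM. Resistant cells were ABCB1-overexpressing A2780/ADR or MDCK II MDR1, with sensitive A2780 or MDCK II cells as comparators. Resistance factor = resistant GI50 / sensitive GI50. EC50 was derived from resistance factors versus modulator concentration. Values are from ≥3 experiments in duplicate ± SEM.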

[3] = Growth inhibition of MDCK2 cells co-expressing MRP1 (unknown origin) incubated for 72 hrs by MTT assay; type: cell-based, Canis lupus familiaris, MDCK-II; conditions: dog
In short: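 MTT-based cytotoxicity assay giving GI50 of the compound alone in each listed parental, selected or transfected cell line.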

ABCG2 (BCRP) = target: T1, ABCG2 (BCRP) (Homo sapiens, UniProt Q9UNQ0); assay: Inhibition of ABCG2 (unknown origin) expressed in MDCK2 cells co-expressing BCRP (unknown origin) assessed as effect on pheophorbide A accumulation at 10 uM pre-incubated for 20 mins followed by pheophorbide A addition and measured after 120 mins by flow cytometric analysis relative to Ko143; type: cell-based; conditions: probe pheophorbide A
T1 sequence (Q9UNQ0 whole entry): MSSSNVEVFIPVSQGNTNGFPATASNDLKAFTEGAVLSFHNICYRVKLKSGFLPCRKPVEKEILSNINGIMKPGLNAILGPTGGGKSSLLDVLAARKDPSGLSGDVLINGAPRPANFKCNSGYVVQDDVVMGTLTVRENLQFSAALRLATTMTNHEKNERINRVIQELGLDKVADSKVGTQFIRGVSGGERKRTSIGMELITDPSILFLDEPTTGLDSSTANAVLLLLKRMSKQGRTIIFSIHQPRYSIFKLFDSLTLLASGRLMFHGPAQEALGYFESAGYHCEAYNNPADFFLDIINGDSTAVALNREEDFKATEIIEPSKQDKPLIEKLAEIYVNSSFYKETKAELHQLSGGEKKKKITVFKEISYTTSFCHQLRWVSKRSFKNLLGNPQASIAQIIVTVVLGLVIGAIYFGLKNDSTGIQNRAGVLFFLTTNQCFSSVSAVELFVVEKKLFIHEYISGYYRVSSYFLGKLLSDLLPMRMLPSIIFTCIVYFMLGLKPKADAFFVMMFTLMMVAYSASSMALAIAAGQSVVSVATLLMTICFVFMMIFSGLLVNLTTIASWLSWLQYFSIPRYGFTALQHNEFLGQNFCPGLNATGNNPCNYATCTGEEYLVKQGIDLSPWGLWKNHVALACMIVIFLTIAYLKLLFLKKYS
In short: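 Pheophorbide A accumulation assay in ABCG2-transfected MDCK II BCRP cells. Ko143 at 10 µM set 100% and no compound set 0%. Screening was at 10 µM; compounds reaching >20% (+SEM) got IC50 curves constrained to the Ko143 maximum at 10 µM. Values are reported as mean ± SEM.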

## CC1CCc2c(sc3nc(-c4cccnc4)nc(N4CCN(C(C(N)=O)c5ccccc5)CC4)c23)C1 (stereo not given)
ABCB1 (P-gp)
  inhibition at 1 min, 10 µM: ≥ 20%
[1]
  RatioGI50: 3.8
[2]
  RatioGI50: 20
[3]
  GI50 at 72 h: 42.4 µM
ABCG2 (BCRP)
  inhibition at 2 h, 10 µM: ≥ 20%
